Assay results as given in paper PMC3929184 (Journal of controlled release : official journal of the …, 2013).

How the values were obtained:
furin protease = furin protease (Homo sapiens, UniProt P09958); assay: In vitro cleavage by furin protease; type: in vitro ADME; conditions: Figure S1
[1] = Glucose tolerance test after nasal administration in mice; type: in vivo, WT C57BL/6 mice; conditions: systemic uptake monitored functionally by glucose-tolerance test
In short: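 Male C57BL/6 mice (6-9 weeks; Nnt deletion), acclimatized 2 weeks, fasted 18 h, lightly isoflurane-anesthetized. 20 μL of test peptide or its glycolipid conjugate (various concentrations) or saline was dripped slowly into the nasal cavity. After 1 h, glucose 2 g/kg was injected (n = 2 each). Blood glucose was read by glucometer from ~5 μL tail-nick blood at set times, and AUC was calculated.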

Sequence of furin protease (P09958 108-794): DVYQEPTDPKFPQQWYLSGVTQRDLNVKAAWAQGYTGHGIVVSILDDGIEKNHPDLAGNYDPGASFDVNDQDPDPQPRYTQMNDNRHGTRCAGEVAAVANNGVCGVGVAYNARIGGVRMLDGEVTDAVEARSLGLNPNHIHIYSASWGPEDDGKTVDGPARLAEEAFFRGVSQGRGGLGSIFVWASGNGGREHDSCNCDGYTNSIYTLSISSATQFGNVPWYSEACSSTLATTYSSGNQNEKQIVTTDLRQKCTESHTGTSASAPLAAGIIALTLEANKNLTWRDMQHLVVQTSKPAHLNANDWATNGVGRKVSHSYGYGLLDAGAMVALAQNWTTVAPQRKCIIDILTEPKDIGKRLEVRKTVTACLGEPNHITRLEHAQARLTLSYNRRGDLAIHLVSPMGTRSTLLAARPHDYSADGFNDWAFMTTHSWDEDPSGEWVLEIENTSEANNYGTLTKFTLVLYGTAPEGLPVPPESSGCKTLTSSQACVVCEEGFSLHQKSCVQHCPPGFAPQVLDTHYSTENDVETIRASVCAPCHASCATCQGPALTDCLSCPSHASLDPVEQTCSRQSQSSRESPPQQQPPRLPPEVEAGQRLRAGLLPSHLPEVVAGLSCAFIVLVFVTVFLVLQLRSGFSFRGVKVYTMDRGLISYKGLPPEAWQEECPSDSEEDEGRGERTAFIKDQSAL

Glucagon-like peptide-1 [GLP-1*]
Cleavage by the furin protease (furin protease): resistant to cleavage | Mucosal absorption after nasal application [1]: evidence for absorption
